Measurements reported in ChEMBL document CHEMBL4177526, “Discovery and structure activity relationship of the first potent cryptosporidium FIKK kinase inhibitor” (Bioorg Med Chem, 2017).

What was measured:
[1] = Inhibition of Cryptosporidium parvum CDPK1 using PLARTLSVAGLPGKK peptide as substrate by NADH coupled LDH-PK ATPase assay
How it was run: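 NADH-coupled LDH-PK ATPase read-out with 1.2 nM recombinant CpCDPK1, 0.25 mM ATP, 0.1 mM Syntide 2.0 peptide and 2 mM CaCl2. Inhibitors were made as 10 mM DMSO stocks and tested in 2-fold serial dilutions. IC50 is the average of triplicate experiments.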

Cryptosporidium parvum = assay: Inhibition of recombinant Cryptosporidium parvum FIKK assessed as change in melting temperature at 50 uM by differential static light scattering method
[2] = target: Mitogen-activated protein kinase 8 (Homo sapiens) (UniProt P45983); assay: Inhibition of human JNK1 (1 to 384 residues) assessed as residual activity at 500 nM in presence of 33P-ATP by filter binding assay relative to control
[3] = target: Mitogen-activated protein kinase kinase kinase kinase 2 (Homo sapiens) (UniProt Q12851); assay: Inhibition of human GCK (2 to 812 residues) assessed as residual activity at 500 nM in presence of 33P-ATP by filter binding assay relative to control
[4] = target: Dual specificity tyrosine-phosphorylation-regulated kinase 1A (Homo sapiens) (UniProt Q13627); assay: Inhibition of human DYRK1A (1 to 502 residues) assessed as residual activity at 500 nM in presence of 33P-ATP by filter binding assay relative to control
[5] = target: Tau-tubulin kinase 2 (Homo sapiens) (UniProt Q6IQ55); assay: Inhibition of human TTBK2 (1 to 450 residues) assessed as residual activity at 500 nM in presence of 33P-ATP by filter binding assay relative to control
[6] = target: Serine/threonine-protein kinase N2 (Homo sapiens) (UniProt Q16513); assay: Inhibition of human PRK2 (501 to 984 residues) assessed as residual activity at 500 nM in presence of 33P-ATP by filter binding assay relative to control
[7] = target: 3-phosphoinositide-dependent protein kinase 1 (Homo sapiens) (UniProt O15530); assay: Inhibition of human PDK1 (52 to 556 residues) assessed as residual activity at 500 nM in presence of 33P-ATP by filter binding assay relative to control
[8] = target: Dual specificity mitogen-activated protein kinase kinase 2 (Homo sapiens) (UniProt P36507); assay: Inhibition of human MKK2 (2 to 400 residues) assessed as residual activity at 500 nM in presence of 33P-ATP by filter binding assay relative to control
[9] = target: Serine/threonine-protein kinase BRSK1 (Homo sapiens) (UniProt Q8TDC3); assay: Inhibition of human BRSK1 (2 to 778 residues) assessed as residual activity at 500 nM in presence of 33P-ATP by filter binding assay relative to control
[10] = target: MAP kinase-activated protein kinase 5 (Homo sapiens) (UniProt Q8IW41); assay: Inhibition of human PRAK (1 to 471 residues) assessed as residual activity at 500 nM in presence of 33P-ATP by filter binding assay relative to control
[11] = target: Ephrin type-A receptor 4 (Homo sapiens) (UniProt P54764); assay: Inhibition of human EPHA4 (570 to 986 residues) assessed as residual activity at 500 nM in presence of 33P-ATP by filter binding assay relative to control
[12] = target: Mitogen-activated protein kinase kinase kinase 11 (Homo sapiens) (UniProt Q16584); assay: Inhibition of human MLK3 (96 to 386 residues) assessed as residual activity at 500 nM in presence of 33P-ATP by filter binding assay relative to control
[13] = target: MAP kinase-interacting serine/threonine-protein kinase 1 (Homo sapiens) (UniProt Q9BUB5); assay: Inhibition of human MNK1 (2 to 424 residues) assessed as residual activity at 500 nM in presence of 33P-ATP by filter binding assay relative to control
[14] = target: Ephrin type-B receptor 4 (Homo sapiens) (UniProt P54760); assay: Inhibition of human EPHB4 (561 to 987 residues) assessed as residual activity at 500 nM in presence of 33P-ATP by filter binding assay relative to control
[15] = target: Ephrin type-A receptor 2 (Homo sapiens) (UniProt P29317); assay: Inhibition of human EPHA2 (591 to 976 residues) assessed as residual activity at 500 nM in presence of 33P-ATP by filter binding assay relative to control
[16] = target: Platelet-derived growth factor receptor alpha (Homo sapiens) (UniProt P16234); assay: Inhibition of human PDGFRalpha (551 to […] residues) assessed as residual activity at 500 nM in presence of 33P-ATP by filter binding assay relative to control
[17] = target: MAP kinase-interacting serine/threonine-protein kinase 2 (Homo sapiens) (UniProt Q9HBH9); assay: Inhibition of human MNK2alpha (2 to 465 residues) assessed as residual activity at 500 nM in presence of 33P-ATP by filter binding assay relative to control
[18] = target: High affinity nerve growth factor receptor (Homo sapiens) (UniProt P04629); assay: Inhibition of human TRKA (441 to 760 residues) assessed as residual activity at 500 nM in presence of 33P-ATP by filter binding assay relative to control
[19] = target: Mitogen-activated protein kinase 10 (Homo sapiens) (UniProt P53779); assay: Inhibition of human JNK3 (40 to 422 residues) assessed as residual activity at 500 nM in presence of 33P-ATP by filter binding assay relative to control
[20] = target: Mitogen-activated protein kinase 11 (Homo sapiens) (UniProt Q15759); assay: Inhibition of human p38beta (1 to 364 residues) assessed as residual activity at 500 nM in presence of 33P-ATP by filter binding assay relative to control
[21] = target: Misshapen-like kinase 1 (Homo sapiens) (UniProt Q8N4C8); assay: Inhibition of human MINK1 (1 to 320 residues) assessed as residual activity at 500 nM in presence of 33P-ATP by filter binding assay relative to control
[22] = target: Receptor-interacting serine/threonine-protein kinase 2 (Homo sapiens) (UniProt O43353); assay: Inhibition of human RIPK2 (2 to 311 residues) assessed as residual activity at 500 nM in presence of 33P-ATP by filter binding assay relative to control
[23] = target: Mitogen-activated protein kinase 14 (Homo sapiens) (UniProt Q16539); assay: Inhibition of human p38alpha (1 to 360 residues) at 500 nM in presence of 33P-ATP by filter binding assay relative to control
[24] = Permeability in human Caco2 cells; format: ADME, cell-based; details: Caco-2, read-out: permeability
[25] = target: serine/threonine-protein kinase D1 (Homo sapiens) (UniProt Q15139); assay: Inhibition of human PKD1 (2 to 912 residues) assessed as residual activity at 500 nM in presence of 33P-ATP by filter binding assay relative to control

Platelet-derived growth factor receptor alpha (Homo sapiens), sequence (P16234 whole entry, the tested form may be a part): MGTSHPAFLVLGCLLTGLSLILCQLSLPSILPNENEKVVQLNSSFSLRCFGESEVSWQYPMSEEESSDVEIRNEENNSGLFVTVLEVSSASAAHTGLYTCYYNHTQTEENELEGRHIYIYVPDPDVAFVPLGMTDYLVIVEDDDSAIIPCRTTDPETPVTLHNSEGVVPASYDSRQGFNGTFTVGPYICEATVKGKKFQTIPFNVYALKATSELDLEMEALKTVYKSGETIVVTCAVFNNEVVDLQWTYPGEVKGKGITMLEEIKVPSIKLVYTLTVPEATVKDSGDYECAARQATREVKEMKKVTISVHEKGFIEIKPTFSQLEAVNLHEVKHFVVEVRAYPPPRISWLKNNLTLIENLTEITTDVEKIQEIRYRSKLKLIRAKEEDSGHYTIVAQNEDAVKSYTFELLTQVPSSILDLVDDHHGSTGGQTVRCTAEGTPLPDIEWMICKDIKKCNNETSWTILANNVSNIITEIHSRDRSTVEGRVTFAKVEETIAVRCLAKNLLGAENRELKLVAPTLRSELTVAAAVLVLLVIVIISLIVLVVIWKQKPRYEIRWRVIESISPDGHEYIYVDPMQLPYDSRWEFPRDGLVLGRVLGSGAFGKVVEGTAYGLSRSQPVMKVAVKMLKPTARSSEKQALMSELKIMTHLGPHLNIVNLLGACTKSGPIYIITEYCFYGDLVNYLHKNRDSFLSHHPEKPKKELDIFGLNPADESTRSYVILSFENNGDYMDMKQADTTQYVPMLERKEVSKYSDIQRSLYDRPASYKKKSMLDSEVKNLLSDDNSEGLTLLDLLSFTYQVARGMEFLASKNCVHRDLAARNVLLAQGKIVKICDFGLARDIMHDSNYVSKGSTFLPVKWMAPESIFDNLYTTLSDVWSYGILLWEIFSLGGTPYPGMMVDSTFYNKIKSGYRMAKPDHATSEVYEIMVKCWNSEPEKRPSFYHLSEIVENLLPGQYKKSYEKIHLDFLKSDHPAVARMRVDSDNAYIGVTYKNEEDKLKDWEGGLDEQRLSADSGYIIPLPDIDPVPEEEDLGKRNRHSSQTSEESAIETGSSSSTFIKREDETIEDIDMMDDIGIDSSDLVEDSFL
Mitogen-activated protein kinase 11 (Homo sapiens), sequence (Q15759 whole entry, the tested form may be a part): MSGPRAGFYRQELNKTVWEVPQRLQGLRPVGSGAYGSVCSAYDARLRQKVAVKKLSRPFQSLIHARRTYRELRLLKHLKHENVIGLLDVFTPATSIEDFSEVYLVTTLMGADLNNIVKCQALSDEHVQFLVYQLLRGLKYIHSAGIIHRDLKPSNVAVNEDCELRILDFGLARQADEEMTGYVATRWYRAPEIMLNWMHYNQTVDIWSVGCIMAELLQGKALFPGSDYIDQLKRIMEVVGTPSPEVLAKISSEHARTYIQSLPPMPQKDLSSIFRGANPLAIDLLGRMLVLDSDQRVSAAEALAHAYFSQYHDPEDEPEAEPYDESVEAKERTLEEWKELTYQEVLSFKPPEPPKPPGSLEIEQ
Mitogen-activated protein kinase 14 (Homo sapiens), sequence (Q16539 whole entry, the tested form may be a part): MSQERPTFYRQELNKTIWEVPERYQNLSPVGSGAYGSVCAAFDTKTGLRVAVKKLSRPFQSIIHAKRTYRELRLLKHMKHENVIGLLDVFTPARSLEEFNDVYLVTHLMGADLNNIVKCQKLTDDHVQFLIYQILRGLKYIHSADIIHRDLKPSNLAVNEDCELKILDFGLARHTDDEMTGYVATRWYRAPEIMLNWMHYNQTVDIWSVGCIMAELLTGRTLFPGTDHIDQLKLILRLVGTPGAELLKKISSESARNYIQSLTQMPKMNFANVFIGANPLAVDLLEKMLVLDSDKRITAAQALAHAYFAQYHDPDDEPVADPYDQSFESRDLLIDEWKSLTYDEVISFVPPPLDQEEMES
Ephrin type-A receptor 4 (Homo sapiens), sequence (P54764 whole entry, the tested form may be a part): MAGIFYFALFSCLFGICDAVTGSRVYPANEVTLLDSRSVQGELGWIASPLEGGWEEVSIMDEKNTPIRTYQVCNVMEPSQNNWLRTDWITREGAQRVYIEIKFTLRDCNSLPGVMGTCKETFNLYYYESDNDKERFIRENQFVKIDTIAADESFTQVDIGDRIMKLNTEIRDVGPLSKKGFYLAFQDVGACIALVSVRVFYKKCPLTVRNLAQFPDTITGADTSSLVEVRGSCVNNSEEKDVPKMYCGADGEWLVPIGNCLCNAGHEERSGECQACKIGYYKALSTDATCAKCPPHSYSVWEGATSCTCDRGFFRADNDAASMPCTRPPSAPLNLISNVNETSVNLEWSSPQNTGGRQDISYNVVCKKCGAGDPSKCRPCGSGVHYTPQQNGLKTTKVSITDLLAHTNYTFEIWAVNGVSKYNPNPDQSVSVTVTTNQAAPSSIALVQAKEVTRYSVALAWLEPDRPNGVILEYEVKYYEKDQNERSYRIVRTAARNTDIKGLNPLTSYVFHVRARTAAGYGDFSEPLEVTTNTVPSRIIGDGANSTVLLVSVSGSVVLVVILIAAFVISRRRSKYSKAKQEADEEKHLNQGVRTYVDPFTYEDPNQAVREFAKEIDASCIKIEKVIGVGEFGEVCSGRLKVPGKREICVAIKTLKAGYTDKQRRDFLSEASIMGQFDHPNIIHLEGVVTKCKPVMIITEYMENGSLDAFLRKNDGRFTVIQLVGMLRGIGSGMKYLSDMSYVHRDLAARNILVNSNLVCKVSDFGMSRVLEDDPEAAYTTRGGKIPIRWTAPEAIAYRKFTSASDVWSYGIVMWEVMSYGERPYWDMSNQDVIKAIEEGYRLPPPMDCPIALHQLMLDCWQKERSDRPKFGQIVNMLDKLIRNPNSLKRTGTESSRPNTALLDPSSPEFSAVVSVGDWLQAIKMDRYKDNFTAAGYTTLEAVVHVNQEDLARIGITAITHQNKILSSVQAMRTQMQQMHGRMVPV
MAP kinase-interacting serine/threonine-protein kinase 2 (Homo sapiens), sequence (Q9HBH9 whole entry, looked up, the tested form may be a part): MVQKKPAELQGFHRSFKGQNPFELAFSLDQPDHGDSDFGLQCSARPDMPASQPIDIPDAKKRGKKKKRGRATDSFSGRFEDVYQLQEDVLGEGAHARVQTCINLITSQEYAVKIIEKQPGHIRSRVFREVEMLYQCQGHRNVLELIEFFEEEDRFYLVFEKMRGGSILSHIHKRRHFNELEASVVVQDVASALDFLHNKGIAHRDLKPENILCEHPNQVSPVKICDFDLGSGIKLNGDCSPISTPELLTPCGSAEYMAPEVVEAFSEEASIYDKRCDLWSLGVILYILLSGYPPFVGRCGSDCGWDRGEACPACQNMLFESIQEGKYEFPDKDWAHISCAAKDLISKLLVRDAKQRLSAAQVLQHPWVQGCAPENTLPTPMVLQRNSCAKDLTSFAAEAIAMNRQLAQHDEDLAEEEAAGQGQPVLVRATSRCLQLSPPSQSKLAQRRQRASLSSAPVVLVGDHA
Serine/threonine-protein kinase N2 (Homo sapiens), sequence (Q16513 whole entry, looked up, the tested form may be a part): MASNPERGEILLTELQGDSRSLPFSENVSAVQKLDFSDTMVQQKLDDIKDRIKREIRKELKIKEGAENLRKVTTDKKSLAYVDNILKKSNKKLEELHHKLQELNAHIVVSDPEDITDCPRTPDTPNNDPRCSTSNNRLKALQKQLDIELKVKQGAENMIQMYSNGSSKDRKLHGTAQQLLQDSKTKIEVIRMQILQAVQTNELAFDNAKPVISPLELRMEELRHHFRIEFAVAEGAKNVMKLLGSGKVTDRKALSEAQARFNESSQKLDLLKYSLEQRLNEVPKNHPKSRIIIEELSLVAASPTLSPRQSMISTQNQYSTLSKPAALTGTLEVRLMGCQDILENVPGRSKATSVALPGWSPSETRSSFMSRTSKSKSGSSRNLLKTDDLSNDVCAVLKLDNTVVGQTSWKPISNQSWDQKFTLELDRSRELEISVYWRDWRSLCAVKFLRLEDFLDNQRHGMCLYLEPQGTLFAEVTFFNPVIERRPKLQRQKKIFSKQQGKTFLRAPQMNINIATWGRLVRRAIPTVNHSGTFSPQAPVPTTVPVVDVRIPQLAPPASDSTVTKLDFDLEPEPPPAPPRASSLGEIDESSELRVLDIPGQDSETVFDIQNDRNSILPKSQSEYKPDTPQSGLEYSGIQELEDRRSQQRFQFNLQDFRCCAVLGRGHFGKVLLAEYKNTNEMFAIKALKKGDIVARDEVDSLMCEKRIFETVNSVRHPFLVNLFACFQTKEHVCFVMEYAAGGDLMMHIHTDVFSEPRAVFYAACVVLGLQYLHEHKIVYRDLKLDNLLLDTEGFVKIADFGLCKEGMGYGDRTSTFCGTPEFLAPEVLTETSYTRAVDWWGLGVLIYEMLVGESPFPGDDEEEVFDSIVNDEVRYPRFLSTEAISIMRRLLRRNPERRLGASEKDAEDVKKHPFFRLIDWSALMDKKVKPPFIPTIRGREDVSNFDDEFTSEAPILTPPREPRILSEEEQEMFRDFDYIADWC
Serine/threonine-protein kinase BRSK1 (Homo sapiens), sequence (Q8TDC3 whole entry, the tested form may be a part): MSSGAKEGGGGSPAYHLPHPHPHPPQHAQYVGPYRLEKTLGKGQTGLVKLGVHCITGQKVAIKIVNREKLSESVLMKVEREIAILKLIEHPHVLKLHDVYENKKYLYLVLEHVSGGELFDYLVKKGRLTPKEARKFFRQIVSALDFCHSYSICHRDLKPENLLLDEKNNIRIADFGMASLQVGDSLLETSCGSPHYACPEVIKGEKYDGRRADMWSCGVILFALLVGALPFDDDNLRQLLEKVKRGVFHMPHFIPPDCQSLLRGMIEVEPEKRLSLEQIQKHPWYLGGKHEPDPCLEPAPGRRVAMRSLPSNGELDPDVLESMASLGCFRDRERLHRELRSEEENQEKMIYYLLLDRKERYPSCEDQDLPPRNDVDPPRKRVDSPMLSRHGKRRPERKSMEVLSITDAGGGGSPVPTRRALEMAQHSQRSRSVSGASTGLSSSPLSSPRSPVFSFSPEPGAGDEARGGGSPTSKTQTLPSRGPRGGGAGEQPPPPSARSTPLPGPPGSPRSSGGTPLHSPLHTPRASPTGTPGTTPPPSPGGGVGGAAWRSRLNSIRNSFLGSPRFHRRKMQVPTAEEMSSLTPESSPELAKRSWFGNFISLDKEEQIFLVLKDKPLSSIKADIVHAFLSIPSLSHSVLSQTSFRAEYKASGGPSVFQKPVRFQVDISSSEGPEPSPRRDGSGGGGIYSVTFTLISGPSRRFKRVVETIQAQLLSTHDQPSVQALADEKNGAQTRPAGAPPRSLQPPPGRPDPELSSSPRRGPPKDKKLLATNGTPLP

- IC50 [1]: 190 nM
- ΔTm (Cryptosporidium parvum): 5.2 °C
- Activity [2]: 134%
- Activity [3]: 133%
- Activity [4]: 132%
- Activity [5]: 125%
- Activity [6]: 121%
- Activity [7]: 118%
- Activity [8]: 112%
- Activity [9]: 111%
- Activity [10]: 105%
- Activity [11]: 104%
- Activity [12]: 101%
- Activity [13]: 99%
- Activity [14]: 99%
- Activity [15]: 99%
- Activity [16]: 99%
- Activity [17]: 98%
- Activity [18]: 97%
- Activity [19]: 90%
- Activity [20]: 80%
- Activity [21]: 74%
- Activity [22]: 30%
- inhibition [23]: 91%
- Papp [24]: 11 ×10⁻⁶ cm/s
- Activity [25]: 9%
Structure (SMILES): Cc1cccc(-c2nc(N)sc2-c2ccc3ncccc3n2)c1
